Rows were chosen to be rich in hits. Some 2.6% of all compounds tested hit in one or more screens of this group.
Rin1-Abl PPI inh – inhibitors of human Rin1-Abl protein interaction. P00519+Q13671. TR-FRET Rin1/Abl binding, biochemical. inhibition, % at 7.35 µM. actives 0.4% (n = 360,000). AID 588664; in the data active = inhibition above about 5%, passing the limit was not always enough
T cell HTS – T cell immune modulators affecting CD8 T cell-vesicle binding; 2C CD8+ T cell-vesicle binding, flow cytometry; active compounds read low; response (vesicle binding), % at 7 µM; actives 0.068% (n = 330,000);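 active = response, share of CD8 T cells binding vesicles, and their 90th percentile fluorescence all below set limits, cut at about 80% in these data, passing the limit was not always enough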;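 note: values below 100% mean blocked vesicle binding to the CD8+ T cells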
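Assay system – 2C mouse CD8+ T cells · Also added – QL9-loaded Drosophila micro-vesicles · Timing – Cell–vesicle co-incubation 1.5 h at 37 °C, staining 20 min on ice · Signal – flow cytometry of vesicle-bound cells · Measure – percent CD8+ FL2 mean versus row control · Controls – Peptide-free naked vesicles (low) and QL9 vesicles with 0.7% DMSO vehicle (high)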
GRK2 aptamer HTS – blocks RNA aptamer binding to human GRK2 | actives 0.59% (n = 330,000) | inhibition of aptamer binding, % at 10 µM | P25098 | bead flow cytometry, FAM-aptamer displacement from GRK2;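 active = inhibition of aptamer binding above 40%, roughly 3 SD of noise, on plates passing a quality check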;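 note: median bead fluorescence of bound FAM aptamer so fluorescent compounds give negative values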
Target sequence (P25098 whole entry, looked up): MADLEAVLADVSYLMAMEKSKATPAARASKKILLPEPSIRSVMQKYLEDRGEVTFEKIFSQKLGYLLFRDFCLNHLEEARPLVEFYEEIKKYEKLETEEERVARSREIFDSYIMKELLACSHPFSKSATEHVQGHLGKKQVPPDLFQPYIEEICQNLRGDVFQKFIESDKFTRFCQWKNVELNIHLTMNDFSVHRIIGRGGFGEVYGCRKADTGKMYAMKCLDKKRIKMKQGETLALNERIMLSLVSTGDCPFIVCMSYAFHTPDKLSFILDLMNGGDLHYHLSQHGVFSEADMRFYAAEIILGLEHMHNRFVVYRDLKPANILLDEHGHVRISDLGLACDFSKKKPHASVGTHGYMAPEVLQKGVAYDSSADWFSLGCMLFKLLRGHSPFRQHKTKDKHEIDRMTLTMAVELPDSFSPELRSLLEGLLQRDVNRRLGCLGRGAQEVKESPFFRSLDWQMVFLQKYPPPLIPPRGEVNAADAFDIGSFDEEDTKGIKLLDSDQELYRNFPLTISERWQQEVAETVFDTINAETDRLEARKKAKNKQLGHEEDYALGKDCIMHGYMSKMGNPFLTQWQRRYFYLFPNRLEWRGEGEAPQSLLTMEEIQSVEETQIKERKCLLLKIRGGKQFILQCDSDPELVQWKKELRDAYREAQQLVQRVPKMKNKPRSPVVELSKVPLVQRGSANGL
SKN-1 block – blocks SKN-1 activity in C. elegans; C. elegans VP596 Pgst-4::GFP/RFP ratio, acrylamide-induced, 24 h; inhibition, % at 21.8 µM; actives 0.49% (n = 360,000); AID 624304;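 active = interference check ratio from 0.5 to 1.5 plus GFP to RFP signal ratio inhibition reaching or exceeding a fixed threshold, cut at about 30% in these data, passing the limit was not always enough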
Myeloid diff 2 – promotes myeloid progenitor differentiation; ER-HoxA9 myeloid progenitors, lysozyme-GFP differentiation, flow cytometry; actives 1% (n = 360,000); calls only at 10 µM; AID 624256;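 active = normalized GFP-positive differentiation at or above the plate's own cutoff, the solvent-only control mean plus 3 SD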;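 note: cells exposed to compound for four days before flow analysis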
Rce1 inh – yeast Ras-converting enzyme inhibition. yeast membranes, quenched prenylated peptide cleavage fluorescence. calls only. actives 0.27% (n = 290,000). AID 2563;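 active = fall in fluorescence gain of 50% or more versus controls, with final raw signal at or below 3038400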;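 note: plate controls were neutral control wells for no effect and wells lacking membranes for full effect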
GRK2 CP1 – confirmation of human GRK2 inhibitors displacing RNA aptamer; shares compounds with GRK2 aptamer HTS; bead-bound GRK2, FAM-aptamer displacement, flow cytometry; aptamer displacement, % at 10 µM; actives 4% (n = 2,000);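 active = aptamer displacement above 40%, near three times the noise of non-fluorescent compounds, on plates passing quality checks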;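 note: negative values mostly reflect intrinsic compound fluorescence rather than true enhancement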
FAM quench CP1 – counter-screen for GRK2 aptamer inhibitors: fluorescent aptamer quenchers. shares compounds with GRK2 aptamer HTS. fluorescence response (% of DMSO), % at 10 µM. 2,000 tested, under 10 active. Carboxyfluorescein RNA aptamer on beads, flow cytometry quenching; active compounds read low;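 active = compounds that quench the bead-bound fluorescent RNA probe, cutting fluorescence to under half of the solvent control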;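 note: counterscreen run without GRK2 so only probe quenching by compound is measured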
GRK2 CP2 – confirmation of human GRK2 inhibitors binding RNA aptamer site | shares compounds with GRK2 aptamer HTS | bead-bound GRK2, FAM-aptamer displacement, flow cytometry | inhibition of aptamer binding, % at 10 µM | 360 tested, under 10 active | AID 504782;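 active = inhibition of aptamer binding above 40%, about triple the noise seen with nonglowing compounds, on plates passing quality control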;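 note: negative values mostly come from compounds that fluoresce themselves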
FAM quench CP2 – quenches fluorescent RNA aptamer, GRK2 hit artifact; shares compounds with GRK2 aptamer HTS; carboxyfluorescein RNA aptamer beads, flow cytometry quenching; active compounds read low; fluorescence response vs DMSO, % at 10 µM; 360 tested, under 10 active; AID 588494;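 active = response vs DMSO under 50%, meaning signal dropped by over half, treated as fluorescence quencher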;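 note: labelled aptamer on streptavidin beads without GRK2 as a quench counter-screen; 100% = bead fluorescence of DMSO wells and lower means quenching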
Numbers without * were called inactive.

Results for Cn1c(C(=O)N2CCC(C(N)=O)CC2)cc2cc(Cl)ccc21 ?
Rin1-Abl PPI inh: 0; T cell HTS: 328; GRK2 aptamer HTS: 4; SKN-1 block: -4; Myeloid diff 2: inactive; Rce1 inh: inactive

What do the screens show for `COc1ccc(/C=C/C(=O)c2cc(Cl)ccc2O)c(OC)c1`?
Rin1-Abl PPI inh: 0; T cell HTS: 107; GRK2 aptamer HTS: 0; SKN-1 block: -3; Myeloid diff 2: inactive; Rce1 inh: inactive

What do the screens show for `Cn1ccc2c(N3CCCCC3)cc3c(c21)C1CCC3O1` (centres undefined)?
Rin1-Abl PPI inh: 3; SKN-1 block: 4; Myeloid diff 2: inactive

How did CCc1ccc(CN(C)CC(=O)Nc2ccc(S(=O)(=O)N3CCOCC3)cc2)cc1 do in these assays?
Rin1-Abl PPI inh: -1; T cell HTS: 322; GRK2 aptamer HTS: 99*; SKN-1 block: 3; Myeloid diff 2: inactive; GRK2 CP1: -2; FAM quench CP1: 104

What do the screens show for `NC(=O)C1CCN(CC(=O)Nc2ccccc2N2CCOCC2)CC1`?
Rin1-Abl PPI inh: -2; T cell HTS: 84; GRK2 aptamer HTS: 2; SKN-1 block: -9; Myeloid diff 2: inactive; Rce1 inh: inactive

Results for Cn1cnnc1SCC(=O)Nc1ccccc1Oc1ccccc1 ?
Rin1-Abl PPI inh: 1; T cell HTS: 247; GRK2 aptamer HTS: 50*; SKN-1 block: 8; Myeloid diff 2: inactive; Rce1 inh: inactive; GRK2 CP1: 1; FAM quench CP1: 94

Results for CN(C)c1ccc(-n2cccc2)cc1 ?
Rin1-Abl PPI inh: -2; T cell HTS: 279; GRK2 aptamer HTS: 0; SKN-1 block: 0; Myeloid diff 2: inactive; Rce1 inh: inactive; GRK2 CP2: -7; FAM quench CP2: 102

How did CCC(CC)C(=O)OCC(=O)Nc1ccc(S(=O)(=O)N2CCOCC2)cc1OC do in these assays?
Rin1-Abl PPI inh: -2; T cell HTS: 508; GRK2 aptamer HTS: 51*; SKN-1 block: -18; Myeloid diff 2: inactive; Rce1 inh: inactive; GRK2 CP1: -1; FAM quench CP1: 100

How did COc1ccc(C(=O)Nc2sc3c(c2C#N)CCN(C(C)=O)C3)cc1 do in these assays?
Rin1-Abl PPI inh: -3; T cell HTS: 445; GRK2 aptamer HTS: 4; SKN-1 block: 6; Myeloid diff 2: inactive; Rce1 inh: inactive

What do the screens show for `Cc1ccc(C)c(OCC(=O)Nc2ccc(N3CCOCC3)cc2)c1`?
Rin1-Abl PPI inh: 2; T cell HTS: 358; GRK2 aptamer HTS: 3; SKN-1 block: -4; Myeloid diff 2: inactive; Rce1 inh: inactive

Results for Nc1nonc1-n1nnc(C(=O)N/N=C/c2ccc(O)cc2)c1CN1CCCCCC1 ?
Rin1-Abl PPI inh: -1; T cell HTS: inactive; GRK2 aptamer HTS: 6; SKN-1 block: 0; Myeloid diff 2: inactive; Rce1 inh: inactive

What do the screens show for `Cc1ccc2cc3cc(C(=O)N4CC(C)CC(C)C4)oc3nc2c1` (centres undefined)?
Rin1-Abl PPI inh: -3; T cell HTS: 199; GRK2 aptamer HTS: 4; SKN-1 block: 39*; Myeloid diff 2: inactive

Results for CCOC(=O)C1Nc2ccc(C(=O)O)cc2C2C=CCC12 (centres undefined) ?
Rin1-Abl PPI inh: 5; T cell HTS: 323; GRK2 aptamer HTS: 22; SKN-1 block: -1; Myeloid diff 2: inactive; Rce1 inh: inactive

What do the screens show for `O=C(Nc1cccc(Cl)c1Cl)c1csc([C@H]2C[C@H](O)[C@@H](CO)O2)n1`?
Rin1-Abl PPI inh: 2; SKN-1 block: 9; Myeloid diff 2: inactive

Results for O=C(CC(=O)N1CCOCC1)N1CCOCC1 ?
Rin1-Abl PPI inh: -2; SKN-1 block: -15; Myeloid diff 2: inactive

How did Cc1ccc(S(=O)(=O)/N=C(\c2ccccc2)N(C)S(=O)(=O)c2ccc(C)cc2)cc1 do in these assays?
Rin1-Abl PPI inh: -1; T cell HTS: 347; GRK2 aptamer HTS: 66*; SKN-1 block: 3; Myeloid diff 2: inactive; Rce1 inh: inactive; GRK2 CP1: -3; FAM quench CP1: 96

What do the screens show for `O=c1cc(NC2CCCCC2)[nH]c(=O)[nH]1`?
Rin1-Abl PPI inh: 1; T cell HTS: 615; GRK2 aptamer HTS: 3; SKN-1 block: 6; Myeloid diff 2: inactive; Rce1 inh: inactive

Results for COc1ccccc1C1CC(c2cccs2)=Nc2ccccc2S1 (centres undefined) ?
Rin1-Abl PPI inh: 0; T cell HTS: 245; GRK2 aptamer HTS: 0; SKN-1 block: -3; Myeloid diff 2: inactive; Rce1 inh: inactive

Results for CCC(=O)c1cn([C@@H](CCC(OC)OC)CC(=O)OC(C)(C)C)cc1CC ?
Rin1-Abl PPI inh: 2; T cell HTS: 296; GRK2 aptamer HTS: 5; SKN-1 block: -6; Myeloid diff 2: inactive; Rce1 inh: inactive

Results for c1coc(CNc2c3c(nc4ccccc24)CCC3)c1 ?
Rin1-Abl PPI inh: -4; T cell HTS: 534; GRK2 aptamer HTS: 0; SKN-1 block: -3; Myeloid diff 2: active; Rce1 inh: inactive; GRK2 CP2: 2; FAM quench CP2: 101

What do the screens show for `COn1c(=O)c(-c2cccs2)[n+]([O-])c2ccccc21`?
Rin1-Abl PPI inh: 0; T cell HTS: 543; GRK2 aptamer HTS: 0; SKN-1 block: -1; Myeloid diff 2: inactive; Rce1 inh: inactive

Results for CCOc1ccc(NS(=O)(=O)c2cc(C(=O)N3CCCC3)ccc2Cl)cc1 ?
Rin1-Abl PPI inh: 5; T cell HTS: 222; GRK2 aptamer HTS: 4; SKN-1 block: -6; Myeloid diff 2: inactive; Rce1 inh: inactive
